The values that follow come from the array DNA melting data of Ke et al. (doi:10.1101/2024.01.08.574731).

A short description of series [1]: melting temperature; fluorescence melt of hairpins on a sequencing array, two-state fit, raised by 9.35 °C to match UV melts. The settings on record: sodium 0.088 M. An outline of the steps: (§1)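 Melting temperature and folding enthalpy were derived from bootstrapped two-state fits. The fitted temperatures were raised by 9.35 °C to agree with UV melts, and four replicates were combined by inverse variance. The underlying data were Cy3 fluorescence images of library hairpins, with annealed Cy3 and quencher oligos, on a sequenced MiSeq flow cell in 50 mM Na-HEPES pH 8.0, 25 mM NaCl, taken in 2.5 °C steps up to 60 °C, normalised to pre-quench Cy3 and to control constructs.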

Series [2] can be described thus: folding enthalpy; higher = less favourable; fluorescence melt of hairpins on a sequencing array, two-state fit. The settings on record: sodium 0.088 M. In short, it runs like this:
as §1

Regarding GATGATGCGAAAGCAATC (((..(((....)))))), the Tm in series [1] stood at 37.6 °C. In addition, the folding enthalpy in series [2] is -13.7 kcal/mol.
Turning to GCCGAACGAAAGTTGGC (((.(((....)))))), the Tm in series [1] came to 57.2 °C. Moreover, in series [2], the folding enthalpy is -32.3 kcal/mol.
Taken in the same sequence, the figures for GATCCAATATGGATC ((((((...)))))) were 51.3 °C and -38.7 kcal/mol.
Taken in the same sequence, the figures for CGCGGACAGTTCCGCG ((((((....)))))) were 66.6 °C and -40.7 kcal/mol.
With GATTGGACGAAAGTCATC (((..(((....)))))), the Tm in series [1] amounted to 27 °C. Besides, the folding enthalpy in series [2] is -10.5 kcal/mol.
The matching figures for GATCCTTGTGAGGATC ((((((....)))))): 56.1 °C and -38 kcal/mol.
Regarding GAATGTGGAAACATATTC ((((.((....)).)))), in series [1], the Tm is 35.1 °C. For the same sequence, the folding enthalpy in series [2] was -33.2 kcal/mol.
The matching figures for GCTCCGCGAAAGCTGGGC ((.(.((....)).).)): 44.9 °C and -21.5 kcal/mol.
The matching figures for GACTTCGGAAACGGAGTC ((((.((....)).)))): 49.4 °C and -39 kcal/mol.
Turning to GATTTCGAAAGAAATC ((((((....)))))), in series [1], the Tm was 55 °C. For the same sequence, the folding enthalpy in series [2] is -38.2 kcal/mol.
Taken in the same sequence, the figures for GTAAGCGAAAGCTTCTAC ((((((....)))..))) were 33.6 °C and -11.2 kcal/mol.
Turning to GATCTTCCGGAAGATC ((((((....)))))), the Tm in series [1] was 53.1 °C. In addition, in series [2], the folding enthalpy is -55.2 kcal/mol.
Taken in the same sequence, the figures for GGGACTCCGAAAGGACCC (((..(((....)))))) were 41.5 °C and -16 kcal/mol.
The matching figures for GCAGTCGAAAGACCGTGC ((((((....)))..))): 38.1 °C and -16.8 kcal/mol.
On to GATCAGGAGACTGATC ((((((....)))))), for which the Tm in series [1] came to 51.3 °C. Moreover, in series [2], the folding enthalpy was -37.6 kcal/mol.
Taken in the same sequence, the figures for GCACCTCCGAAAGGATGC (((..(((....)))))) were 36.5 °C and -21.9 kcal/mol.
For the sequence GCGACAGGAAACTACCGC (((..((....))..))), the Tm in series [1] came to 31.6 °C. Moreover, the folding enthalpy in series [2] is -20.5 kcal/mol.
The matching figures for GCTCGCGAAAGCGTAAGC ((((((....)))..))): 51.3 °C and -13.4 kcal/mol.
The matching figures for GCAAAGGGAAACCTTTAC (.(((((....))))).): 28 °C and -15.8 kcal/mol.
With GTGGTCGAAAGACACAC ((((((....))).))), in series [1], the Tm was determined as 50.3 °C. In addition, the folding enthalpy in series [2] was -26.6 kcal/mol.
Taken in the same sequence, the figures for GGGGCTCGAAAGAGTCCC (((.(((....))).))) were 67.7 °C and -42.8 kcal/mol.
GGGAGCGAAAGCTAGCCC ((((((....)))..))): in series [1], the Tm is 42.7 °C. In addition, in series [2], the folding enthalpy is -14.2 kcal/mol.
In the case of GATCACACGAGTGATC ((((((....)))))), the Tm in series [1] stood at 56.4 °C. For the same sequence, the folding enthalpy in series [2] is -43.6 kcal/mol.
The matching figures for GATCCAGTTTTGGATC ((((((....)))))): 52.4 °C and -41.6 kcal/mol.
For GCAGCAGGAAACTGTTGC (((.(((....))).))), the Tm in series [1] stood at 52.1 °C. Further, the folding enthalpy in series [2] was -52.3 kcal/mol.
Taken in the same sequence, the figures for GCCATAACGAAAGTTGGC (((..(((....)))))) were 49.3 °C and -30.9 kcal/mol.
Taken in the same sequence, the figures for GGTAGTGGAAACGTTACC ((((..(....)..)))) were 34.5 °C and -17.1 kcal/mol.
The matching figures for GTCTTTCGAAAGAACGAC (((.(((....))).))): 41 °C and -40.9 kcal/mol.
Take GCTAACGAAAGTTCAAGC ((((((....)))..))): the Tm in series [1] was 30.9 °C. Also, the folding enthalpy in series [2] was -12.5 kcal/mol.
Taken in the same sequence, the figures for GATCATCTATATGATC ((((((....)))))) were 47.9 °C and -36.2 kcal/mol.
On to GCAAAGCCGAAAGGCTGC (((..(((....)))))), for which, in series [1], the Tm turned out to be 54 °C. The folding enthalpy in series [2] was -14.2 kcal/mol.
For AGAATGAAAATTCT (((((....))))), in series [1], the Tm stood at 25.9 °C. The folding enthalpy in series [2] is -10.8 kcal/mol.
For GATCAACTCTTGATC ((((((...)))))), the Tm in series [1] came out at 42.3 °C. Further, in series [2], the folding enthalpy was -35.7 kcal/mol.
The matching figures for GATCCTTTGGAGGATC ((((((....)))))): 53.3 °C and -39.5 kcal/mol.
With GCCCACGAAAGTGCAGGC ((((((....)))..))), the Tm in series [1] was determined as 50.1 °C. The folding enthalpy in series [2] is -28.1 kcal/mol.
Taken in the same sequence, the figures for GATCCCGAAAGGGAATC ((((((....))).))) were 49.6 °C and -14.5 kcal/mol.
Consider GAACAACGAAAGTTATTC (((.(((....))).))), for which the Tm in series [1] worked out at 30.1 °C. Also, in series [2], the folding enthalpy is -18.4 kcal/mol.
